Data taken from article PMC3332339 (European Journal of Clinical Pharmacology, 2012).
Marks after values point to notes of the source that are not given here.

Tests used:
[1] = system: factor Xa inhibition and thrombin inhibition; assay: Prothrombinase-induced clotting time; assay type: in vivo, human; settings: for PiCT AUEC0–48, ratio of adjusted test/reference gMean (90% CI) / PiCT ERmax, ratio of adjusted test/reference gMean (90% CI): after enoxaparin vs alone
Procedure, shortened: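 Healthy-adult crossover: oral prodrug 220 mg alone, or 24 h after 3 daily s.c. LMWH 40 mg doses. Platelet-poor plasma incubated with phospholipid/Russell's viper venom activator, 3 min at 37°C; factor Xa added, recalcified with reagent containing 25 mM CaCl2, clotting time read. Daily 142 ng/mL quality-control standard run at start, middle and end. AUEC0–48 and ERmax versus baseline; geometric mean ratios with 90% CI.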

Safety and tolerability = assay type: in vivo, human; settings: for Tolerability (global assessment): Phase I, healthy subjects
Procedure, shortened: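 Open-label single-center crossover in healthy men and women: oral prodrug 220 mg alone, or after 3 daily s.c. LMWH 40 mg doses. Assessed by adverse events, physical examination, blood pressure, pulse, 12-lead ECG, hematology, clinical chemistry, urinalysis, local tolerability and investigator global assessment. Follow-up on days 1–3, with end-of-study examination within 7 days.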

[2] = system: thrombin (meizothrombin generated from prothrombin by ecarin); assay: Ecarin clotting time; assay type: in vivo, human
[3] = system: intrinsic pathway of the coagulation cascade; assay: Activated partial thromboplastin time; assay type: in vivo, human; settings: for aPTT AUEC0–48, gMean / aPTT ERmax, gMean / aPTT Ebase (baseline effect), gMean: n = 23
Procedure, shortened: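 Crossover in healthy adults (18–55 y) with 5-day washout: oral thrombin-inhibitor prodrug 220 mg alone, or 24 h after 3 daily s.c. LMWH 40 mg doses. Plasma sampled over 48 h. Equal volumes of plasma and kaolin–cephalin reagent, 3 min at 37°C with stirring, recalcified with 0.025 M CaCl2, then time to fibrin clot on a coagulometer. Geometric mean test/reference ratios with 90% CI.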

human α-thrombin = assay: Diluted thrombin time; assay type: in vivo; settings: for dTT (HEMOCLOT) AUEC0–48, gMean / dTT (HEMOCLOT) ERmax, gMean / dTT (HEMOCLOT) Ebase (baseline effect), gMean: n = 23
Procedure, shortened: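 Healthy-adult crossover (oral prodrug 220 mg alone or after 3 days of s.c. LMWH 40 mg), plasma sampled over 48 h. Plasma diluted in 0.9% NaCl, mixed with normal pooled human plasma, 2 min at 37°C; clotting started with a fixed amount of purified human α-thrombin and time to clot recorded in seconds. Quantitative range 50–500 ng/mL. AUEC0–48 and ERmax; geometric mean ratios with 90% CI.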

[4] = pharmacologically equipotent glucuronide; cited from earlier work
[5] = Dabigatran plasma pharmacokinetics; assay type: in vivo, human; settings: for AUC(0-inf) / Cmax: both, human, plasma
Procedure, shortened: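 Crossover in healthy adults: 220 mg oral prodrug alone, or 24 h after 3 daily s.c. LMWH 40 mg doses, with 5-day washout. Plasma taken to 48 h post-dose. Free drug: plasma buffered with 0.2 M ammonium formate pH 3.5 plus [13C6] internal standard. Total drug: alkaline cleavage with NaOH, 2 h at 37°C, then HCl. Validated HPLC-MS/MS, calibrated 1.00–400 ng/mL. Geometric mean ratios with 90% CI.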

factor Xa/IIa = settings: cited from earlier work
[6] = dabigatran etexilate 220 mg after enoxaparin, n = 21
[7] = dabigatran etexilate 220 mg alone, n = 23
[8] = dabigatran etexilate dosed 24 h after enoxaparin
[9] = dabigatran etexilate 220 mg after enoxaparin, n = 23
[10] = dabigatran etexilate 220 mg after enoxaparin
[11] = dabigatran etexilate 220 mg alone
[12] = dabigatran etexilate 220 mg after enoxaparin vs alone, adjusted gMean ratio
[13] = enoxaparin pre-treatment before dabigatran etexilate 220 mg

CCCCCCOC(=O)NC(=N)c1ccc(NCc2nc3cc(C(=O)N(CCC(=O)OCC)c4ccccn4)ccc3n2C)cc1 [Dabigatran etexilate]
PiCT AUEC0–48, ratio of adjusted test/reference gMean (90% CI) [1]: 163.7 (114.3–234.3) %
PiCT ERmax, ratio of adjusted test/reference gMean (90% CI) [1]: 115.2 (101.8–130.4) %
PiCT AUEC0–48, ratio of adjusted test/reference gMean (90% CI) ([1]; listed as dabigatran etexilate): 163.7%
PiCT ERmax, ratio of adjusted test/reference gMean (90% CI) ([1]; listed as dabigatran etexilate): 115.2%
PiCT AUEC0–48, gMean [1, 6]: 23.8^c h
PiCT ERmax (maximum effect ratio to baseline), gMean [1, 6]: 2.92^c
PiCT Ebase (baseline effect), gMean [1, 6]: 34.7^c s
PiCT AUEC0–48, gMean [1, 7]: 14.6 h
PiCT ERmax (maximum effect ratio to baseline), gMean [1, 7]: 2.53
PiCT Ebase (baseline effect), gMean [1, 7]: 28.4 s
Increase of PiCT ERmax compared with dabigatran etexilate alone [1, 8]: approximately 15%
PiCT time to peak ([1]; similar in both treatment regimens (alone and 24 h after enoxaparin)): 3 h
Tolerability (global assessment) (Safety and tolerability): well tolerated
ECT AUEC0–48, ratio of adjusted test/reference gMean (90% CI) ([2]; after enoxaparin vs alone): 99.2 (67.8–145.0) %
ECT ERmax, ratio of adjusted test/reference gMean (90% CI) ([2]; after enoxaparin vs alone): 91.0 (80.0–103.5) %
ECT Ebase (baseline effect), gMean ([2]; dabigatran etexilate 220 mg after enoxaparin, n = 22): 32.6^d s
ECT AUEC0–48, gMean [2, 9]: 7.30 h
ECT ERmax, gMean [2, 9]: 2.05
ECT AUEC0–48, gMean [2, 7]: 7.28 h
ECT ERmax, gMean [2, 7]: 2.25
ECT Ebase (baseline effect), gMean [2, 7]: 33.1 s
aPTT AUEC0–48, ratio of adjusted test/reference gMean (90% CI) ([3]; after enoxaparin vs alone): 114.2 (75.1–173.5) %
aPTT ERmax, ratio of adjusted test/reference gMean (90% CI) ([3]; after enoxaparin vs alone): 84.9 (70.3–102.5) %
aPTT AUEC0–48, gMean [3, 10]: 6.56 h
aPTT ERmax, gMean [3, 10]: 2.07
aPTT Ebase (baseline effect), gMean [3, 10]: 39.3 s
aPTT AUEC0–48, gMean [3, 11]: 5.65 h
aPTT ERmax, gMean [3, 11]: 2.40
aPTT Ebase (baseline effect), gMean [3, 11]: 39.1 s
dTT (HEMOCLOT) AUEC0–48, ratio of adjusted test/reference gMean (90% CI) (human α-thrombin; after enoxaparin vs alone): 88.4 (66.8–116.9) %
dTT (HEMOCLOT) ERmax, ratio of adjusted test/reference gMean (90% CI) (human α-thrombin; after enoxaparin vs alone): 95.0 (87.4–103.2) %
dTT (HEMOCLOT) AUEC0–48, gMean (human α-thrombin; [10]): 3.61 h
dTT (HEMOCLOT) ERmax, gMean (human α-thrombin; [10]): 1.55
dTT (HEMOCLOT) Ebase (baseline effect), gMean (human α-thrombin; [10]): 31.0 s
dTT (HEMOCLOT) AUEC0–48, gMean (human α-thrombin; [11]): 4.01 h
dTT (HEMOCLOT) ERmax, gMean (human α-thrombin; [11]): 1.64
dTT (HEMOCLOT) Ebase (baseline effect), gMean (human α-thrombin; [11]): 31.7 s

[H]/N=C(/N)c1ccc(NCc2nc3cc(C(=O)N(CCC(=O)O)c4ccccn4)ccc3n2C)cc1 [dabigatran]
Increase of PiCT AUEC0–48 compared with dabigatran etexilate alone [1, 8]: 64%
Increase of PiCT ERmax compared with dabigatran etexilate alone [1, 8]: ~15%
Subjects with adverse events by actual treatment at onset (Safety and tolerability; treatment at onset: dabigatran (three subjects of 23)): 13.0%
Subjects with adverse events by actual treatment at onset (Safety and tolerability; treatment at onset: enoxaparin + dabigatran (three subjects of 23)): 13.0%
Glucuronide share of total dabigatran exposure in plasma [4]: approximately 20%
Ratio of free to total dabigatran gMean AUC0-∞ ([5]; after enoxaparin): 0.765
AUC(0-inf) ([5]; oral): 592 ng·h/mL
Cmax ([5]; oral): 78.4 ng/mL
AUC(0-inf) ([5]; po, 220 mg): 700 ng·h/mL
Cmax ([5]; po, 220 mg): 90.7 ng/mL
Ratio of free to total dabigatran gMean AUC0-∞ ([5]; dabigatran alone): 0.760
AUC0-∞, ratio test/reference [5, 12]: 85%
Cmax, ratio test/reference [5, 12]: 86%

enoxaparin
Tolerability (global assessment) (Safety and tolerability): well tolerated
Subjects with adverse events by actual treatment at onset (Safety and tolerability; treatment at onset: enoxaparin (four subjects of 23)): 17.4%
Effect of enoxaparin on ECT [2, 13]: not meaningfully affected
Effect of enoxaparin on dTT (human α-thrombin; [13]): not meaningfully affected
Mean anti-factor Xa/IIa ratio (factor Xa/IIa): 14.0 ± 3.1
